What is called IC50 is the concentration needed to halve the response being measured. In general, inhibition refers to the percentage by which the read-out fell short of the control. Usually MIC stands for the lowest concentration that inhibits growth of the organism.

Experimental findings from ChEMBL document CHEMBL3751721, “Development of acridine derivatives as selective Mycobacterium tuberculosis DNA gyrase inhibitors” (Bioorg Med Chem, 2016) are described below.

Values after ≈ are worked out from the molar mass of the structure shown. Active and inactive are the calls of the source. No cut-off for these calls is given here.

Series [1] deals with DNA gyrase subunit A/DNA gyrase subunit B (Mycobacterium tuberculosis (strain ATCC 25618 / H37Rv), UniProt P9WG45+P9WG47). The experiment in a line: Inhibition of Mycobacterium tuberculosis DNA gyrase assessed as inhibition of DNA supercoiling after 30 mins by electrophoresis.
DNA gyrase subunit A/DNA gyrase subunit B, sequence (P9WG45 whole entry): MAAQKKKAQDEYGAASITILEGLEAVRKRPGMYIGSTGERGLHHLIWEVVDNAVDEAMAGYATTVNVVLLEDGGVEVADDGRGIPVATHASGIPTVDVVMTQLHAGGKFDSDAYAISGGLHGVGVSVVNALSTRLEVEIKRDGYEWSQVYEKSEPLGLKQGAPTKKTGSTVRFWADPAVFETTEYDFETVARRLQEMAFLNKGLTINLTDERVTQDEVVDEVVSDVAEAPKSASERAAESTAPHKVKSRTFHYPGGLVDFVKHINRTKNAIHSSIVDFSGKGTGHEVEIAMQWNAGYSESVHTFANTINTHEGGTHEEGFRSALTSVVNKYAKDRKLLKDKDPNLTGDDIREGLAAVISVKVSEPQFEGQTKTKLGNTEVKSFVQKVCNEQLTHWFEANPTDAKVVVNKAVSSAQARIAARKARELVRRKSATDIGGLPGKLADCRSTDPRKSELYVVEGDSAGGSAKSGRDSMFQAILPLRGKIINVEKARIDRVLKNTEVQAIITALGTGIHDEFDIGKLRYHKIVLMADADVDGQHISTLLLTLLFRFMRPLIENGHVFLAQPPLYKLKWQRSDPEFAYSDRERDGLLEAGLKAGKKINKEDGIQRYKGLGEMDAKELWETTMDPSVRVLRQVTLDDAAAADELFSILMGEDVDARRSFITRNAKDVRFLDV
DNA gyrase subunit A/DNA gyrase subunit B, sequence (P9WG47 whole entry): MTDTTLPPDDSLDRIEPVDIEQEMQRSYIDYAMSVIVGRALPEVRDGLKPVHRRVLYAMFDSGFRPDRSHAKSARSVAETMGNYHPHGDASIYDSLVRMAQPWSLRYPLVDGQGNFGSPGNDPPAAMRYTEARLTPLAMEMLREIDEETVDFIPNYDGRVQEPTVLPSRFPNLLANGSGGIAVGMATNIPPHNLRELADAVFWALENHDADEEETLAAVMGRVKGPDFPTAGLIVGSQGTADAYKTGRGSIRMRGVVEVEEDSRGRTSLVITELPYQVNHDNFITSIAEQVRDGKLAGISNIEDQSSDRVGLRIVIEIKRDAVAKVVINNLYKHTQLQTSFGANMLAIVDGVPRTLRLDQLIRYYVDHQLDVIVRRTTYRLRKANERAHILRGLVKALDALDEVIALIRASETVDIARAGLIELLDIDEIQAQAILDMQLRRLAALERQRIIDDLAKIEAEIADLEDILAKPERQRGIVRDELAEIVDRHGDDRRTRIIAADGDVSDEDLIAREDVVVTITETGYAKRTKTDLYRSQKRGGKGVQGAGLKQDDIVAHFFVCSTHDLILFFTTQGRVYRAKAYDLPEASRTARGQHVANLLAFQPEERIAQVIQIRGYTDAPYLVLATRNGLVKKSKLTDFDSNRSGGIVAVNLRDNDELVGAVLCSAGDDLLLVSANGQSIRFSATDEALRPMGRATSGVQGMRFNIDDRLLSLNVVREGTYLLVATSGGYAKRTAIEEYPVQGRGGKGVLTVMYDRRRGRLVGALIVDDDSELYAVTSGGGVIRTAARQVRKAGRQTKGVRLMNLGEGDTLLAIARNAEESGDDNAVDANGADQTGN
For series [2], the target named is DNA gyrase subunit B (Mycobacterium smegmatis) (UniProt P0C559). The experiment in a line: Inhibition of Mycobacterium smegmatis GyrB by ATPase assay. The following applies: Mycolicibacterium smegmatis.
DNA gyrase subunit B (Mycobacterium smegmatis), sequence (P0C559 2-675 limits assumed): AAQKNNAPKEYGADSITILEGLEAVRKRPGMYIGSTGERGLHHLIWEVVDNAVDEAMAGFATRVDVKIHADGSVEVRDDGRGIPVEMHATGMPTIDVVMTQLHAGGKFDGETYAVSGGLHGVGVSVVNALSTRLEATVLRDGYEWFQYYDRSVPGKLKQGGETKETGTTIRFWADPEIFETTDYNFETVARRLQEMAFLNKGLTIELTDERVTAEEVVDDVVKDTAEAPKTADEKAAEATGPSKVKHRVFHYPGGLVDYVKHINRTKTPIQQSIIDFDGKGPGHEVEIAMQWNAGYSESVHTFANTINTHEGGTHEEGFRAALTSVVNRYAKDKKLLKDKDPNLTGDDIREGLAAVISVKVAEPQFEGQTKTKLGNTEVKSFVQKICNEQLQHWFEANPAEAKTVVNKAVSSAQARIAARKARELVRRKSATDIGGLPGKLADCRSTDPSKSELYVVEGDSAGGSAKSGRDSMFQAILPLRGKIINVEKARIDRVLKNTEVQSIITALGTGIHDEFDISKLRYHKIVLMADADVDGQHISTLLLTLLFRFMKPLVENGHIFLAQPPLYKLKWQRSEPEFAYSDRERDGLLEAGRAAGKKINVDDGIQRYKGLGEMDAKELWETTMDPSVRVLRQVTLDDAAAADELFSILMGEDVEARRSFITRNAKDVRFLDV
In series [3] the target is DNA gyrase (Staphylococcus aureus) (UniProt P0A0K8+P20831). The experiment in a line: Inhibition of Staphylococcus aureus DNA gyrase assessed as inhibition of DNA supercoiling. The class given is protein-complex assay.
DNA gyrase (Staphylococcus aureus), sequence (P0A0K8 2-644 limits assumed): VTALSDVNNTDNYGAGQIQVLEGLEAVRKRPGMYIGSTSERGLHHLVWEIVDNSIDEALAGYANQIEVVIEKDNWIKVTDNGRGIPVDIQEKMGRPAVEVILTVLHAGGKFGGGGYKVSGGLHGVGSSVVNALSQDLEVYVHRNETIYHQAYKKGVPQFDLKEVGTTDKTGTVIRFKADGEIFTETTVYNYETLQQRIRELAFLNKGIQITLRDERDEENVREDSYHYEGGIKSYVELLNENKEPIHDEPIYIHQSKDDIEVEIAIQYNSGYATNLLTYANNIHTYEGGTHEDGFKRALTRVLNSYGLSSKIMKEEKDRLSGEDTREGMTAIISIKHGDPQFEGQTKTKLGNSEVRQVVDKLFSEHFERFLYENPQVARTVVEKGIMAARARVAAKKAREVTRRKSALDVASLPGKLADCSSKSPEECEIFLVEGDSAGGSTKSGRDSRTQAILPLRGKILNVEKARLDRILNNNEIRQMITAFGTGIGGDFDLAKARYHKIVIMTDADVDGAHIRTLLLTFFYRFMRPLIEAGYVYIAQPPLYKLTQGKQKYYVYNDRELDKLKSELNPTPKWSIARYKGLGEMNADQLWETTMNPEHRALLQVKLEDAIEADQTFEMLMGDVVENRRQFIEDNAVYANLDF
DNA gyrase (Staphylococcus aureus), sequence (P20831 whole entry partner): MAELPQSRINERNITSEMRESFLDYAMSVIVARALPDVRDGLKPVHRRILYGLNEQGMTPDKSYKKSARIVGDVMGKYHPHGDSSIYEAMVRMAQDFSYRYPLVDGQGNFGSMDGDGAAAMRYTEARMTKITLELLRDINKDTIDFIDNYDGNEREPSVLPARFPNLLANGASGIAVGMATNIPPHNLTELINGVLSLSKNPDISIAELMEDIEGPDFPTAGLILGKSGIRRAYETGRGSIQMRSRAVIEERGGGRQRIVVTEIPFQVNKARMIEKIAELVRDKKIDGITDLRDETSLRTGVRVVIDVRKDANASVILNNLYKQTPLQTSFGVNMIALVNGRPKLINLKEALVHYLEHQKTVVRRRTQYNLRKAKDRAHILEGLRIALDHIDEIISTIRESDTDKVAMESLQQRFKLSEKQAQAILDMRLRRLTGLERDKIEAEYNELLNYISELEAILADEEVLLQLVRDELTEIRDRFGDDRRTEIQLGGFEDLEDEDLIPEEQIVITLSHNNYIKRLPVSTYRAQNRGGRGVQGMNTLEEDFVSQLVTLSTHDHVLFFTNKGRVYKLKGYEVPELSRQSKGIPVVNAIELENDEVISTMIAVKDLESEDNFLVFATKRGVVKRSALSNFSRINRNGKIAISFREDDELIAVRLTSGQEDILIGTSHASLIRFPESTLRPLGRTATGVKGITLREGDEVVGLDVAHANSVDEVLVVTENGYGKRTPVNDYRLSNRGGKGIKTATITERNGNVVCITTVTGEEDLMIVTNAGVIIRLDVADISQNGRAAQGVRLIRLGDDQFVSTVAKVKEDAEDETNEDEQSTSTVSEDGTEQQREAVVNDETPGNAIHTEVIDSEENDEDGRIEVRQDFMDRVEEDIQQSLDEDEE
The next series concerns Escherichia coli. The experiment in a line: Inhibition of Escherichia coli DNA gyrase assessed as inhibition of DNA supercoiling.
Series [4] concerns the target DNA gyrase (Pseudomonas aeruginosa) (UniProt P48372+Q9I7C2). The experiment in a line: Inhibition of Pseudomonas aeruginosa DNA gyrase assessed as inhibition of DNA supercoiling. It counts as protein-complex assay.
Series [5] deals with Mycobacterium tuberculosis. The experiment in a line: Inhibition of Mycobacterium tuberculosis DNA topoisomerase 1 assessed as DNA relaxation at 50 uM.
Series [6] relates to Mycobacterium tuberculosis. The experiment in a line: Antimicrobial activity against Mycobacterium tuberculosis H37Rv ATCC 27294 after 28 days by alamar blue assay. It counts as functional. To be noted: H37Rv ATCC 27294, 672 h. (In general: The colour change of resazurin is a common sign of viable cells or microbes.)
A short description of series [7]: Cytotoxicity against mouse RAW264.7 cells assessed as inhibition of cell growth at 50 uM after 72 hrs by MTT assay. The class given is cell-based. Put shortly:
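RAW 264.7 mouse macrophages exposed to compound at 50 µM for 72 h. Viability read by MTT conversion to formazan, reported as percent inhibition.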

With `O=S(=O)(Nc1ccc(Nc2c3ccccc3nc3ccccc23)cc1)c1ccccc1`, in series [1], the IC50 stood at 15.1 µM. In addition, the inhibition entry (in series [2]; in series [3]; with Escherichia coli; in series [4]; in series [5]) was “inactive” throughout. Besides, the MIC in series [6] came out at 14.7 µM (≈ 6.25 µg/mL). The inhibition at 72 h, 50 µM in series [7] was 42.1%.

As to `O=[N+]([O-])c1ccc(NC(=S)Nc2ccc(Nc3c4ccccc4nc4ccc(Cl)cc34)cc2)cc1`, the IC50 in series [1] is 28.8 µM. For the same compound, the inhibition result (in series [2]; in series [3]; in the series with Escherichia coli; in series [4]; in series [5]) was “inactive” each time. Besides, the MIC in series [6] is greater than 50 µM. Also, the inhibition at 72 h, 50 µM in series [7] is 30.4%.

As to `O=C(Nc1ccc(Nc2c3ccccc3nc3ccc(Cl)cc23)cc1)Nc1ccc([N+](=O)[O-])cc1`, the IC50 in series [1] came to 7.3 µM. The inhibition result (in series [2]; in series [3]; in the series with Escherichia coli; in series [4]; in series [5]) was “inactive” throughout. The MIC in series [6] came to 6.46 µM (≈ 3.13 µg/mL). Besides, in series [7], the inhibition at 72 h, 50 µM is 45.9%.

`O=S(=O)(Nc1ccc(Nc2c3ccccc3nc3ccccc23)cc1)c1ccc(Cl)cc1`: the IC50 in series [1] was determined as 23.8 µM. For the same compound, the inhibition result (in series [2]; in series [3]; with Escherichia coli; in series [4]; in series [5]) was “inactive” in each case. This compound also yielded an MIC in series [6] of 27.2 µM (≈ 12.5 µg/mL). Further, the inhibition at 72 h, 50 µM in series [7] was found to be 34.2%.

Consider `Cc1ccc(S(=O)(=O)Nc2ccc(Nc3c4ccccc4nc4ccc(Cl)cc34)cc2)cc1`, for which the IC50 in series [1] was determined as 22.8 µM. Also, the inhibition result (in series [2]; in series [3]; in the series with Escherichia coli; in series [4]; in series [5]) was “inactive” throughout. Moreover, in series [6], the MIC is greater than 52.8 µM. Also, the inhibition at 72 h, 50 µM in series [7] was determined as 38.5%.

In the case of `O=C(Nc1ccc(Nc2c3ccccc3nc3ccccc23)cc1)Nc1ccc([N+](=O)[O-])cc1`, in series [1], the IC50 stood at 26.8 µM. The inhibition result (in series [2]; in series [3]; in the series on Escherichia coli; in series [4]; in series [5]) was “inactive” each time. It took 27.8 µM (≈ 12.5 µg/mL) to inhibit growth in series [6] (MIC). The inhibition at 72 h, 50 µM in series [7] worked out at 19.2%.

Consider `O=C(Nc1ccccc1)Nc1ccc(Nc2c3ccccc3nc3ccc(Cl)cc23)cc1`, for which, in series [1], the half-maximal inhibitory concentration (IC50) was determined as 23.6 µM. The inhibition entry (in series [2]; in series [3]; with Escherichia coli; in series [4]; in series [5]) was “inactive” each time. Besides, 28.5 µM (≈ 12.5 µg/mL) was the least that counted as inhibitory in series [6] (MIC). Moreover, in series [7], the inhibition at 72 h, 50 µM worked out at 27.7%.

With `Cc1ccc(NC(=O)Nc2ccc(Nc3c4ccccc4nc4ccc(C)cc34)cc2)cc1`, the 50% inhibitory concentration (IC50) in series [1] turned out to be 29.6 µM. Also, the inhibition result (in series [2]; in series [3]; in the series on Escherichia coli; in series [4]; in series [5]) was “inactive” in each case. Further, the MIC in series [6] came to 57.8 µM (≈ 25 µg/mL). The inhibition at 72 h, 50 µM in series [7] was 43.1%.

Turning to `Cc1ccc2nc3ccccc3c(Nc3ccc(NC(=O)Nc4ccc([N+](=O)[O-])cc4)cc3)c2c1`, in series [1], the IC50 was 7.4 µM. Besides, the inhibition entry (in series [2]; in series [3]; with Escherichia coli; in series [4]; in series [5]) was “inactive” in each case. In addition, the MIC in series [6] turned out to be 13.5 µM (≈ 6.25 µg/mL). The inhibition at 72 h, 50 µM in series [7] turned out to be 33.9%.

`O=S(=O)(Nc1ccc(Nc2c3ccccc3nc3ccc(Cl)cc23)cc1)c1ccccc1`: in series [1], the half-maximal inhibitory concentration (IC50) turned out to be 9.2 µM. Also, the inhibition result (in series [2]; in series [3]; with Escherichia coli; in series [4]; in series [5]) was “inactive” in each case. The compound further had an MIC in series [6] of 27.2 µM (≈ 12.5 µg/mL). For the same compound, the inhibition at 72 h, 50 µM in series [7] came to 14.5%.

As for `O=[N+]([O-])c1ccc(S(=O)(=O)Nc2ccc(Nc3c4ccccc4nc4ccccc34)cc2)cc1`, the half-maximal inhibitory concentration (IC50) in series [1] worked out at 22.4 µM. Further, the inhibition result (in series [2]; in series [3]; with Escherichia coli; in series [4]; in series [5]) was “inactive” each time. Further, in series [6], the minimum inhibitory concentration (MIC) is 24.6 µM (≈ 11.6 µg/mL). Besides, the inhibition at 72 h, 50 µM in series [7] was determined as 34.1%.

With `Cc1ccc(NC(=S)Nc2ccc(Nc3c4ccccc4nc4ccc(C)cc34)cc2)cc1`, the IC50 in series [1] came to 26.9 µM. The inhibition result (in series [2]; in series [3]; in the series with Escherichia coli; in series [4]; in series [5]) was “inactive” throughout. The same compound registered an MIC in series [6] of 55.7 µM (≈ 25 µg/mL). Also, the inhibition at 72 h, 50 µM in series [7] was 35%.

As for `S=C(Nc1ccccc1)Nc1ccc(Nc2c3ccccc3nc3ccc(Cl)cc23)cc1`, the IC50 in series [1] amounted to 29.3 µM. Further, the inhibition entry (in series [2]; in series [3]; with Escherichia coli; in series [4]; in series [5]) was “inactive” in each case. In series [6], this compound had a minimal inhibitory concentration (MIC) of 27.5 µM (≈ 12.5 µg/mL). Also, in series [7], the inhibition at 72 h, 50 µM was determined as 11.7%.

With `Cc1ccc(NC(=O)Nc2ccc(Nc3c4ccccc4nc4ccccc34)cc2)cc1`, the IC50 in series [1] came to 13.1 µM. Moreover, the inhibition entry (in series [2]; in series [3]; in the series with Escherichia coli; in series [4]; in series [5]) was “inactive” in each case. Moreover, in series [6], the MIC was found to be 14.9 µM (≈ 6.25 µg/mL). Also, in series [7], the inhibition at 72 h, 50 µM worked out at 18.4%.

As to `S=C(Nc1ccc(Cl)cc1)Nc1ccc(Nc2c3ccccc3nc3ccc(Cl)cc23)cc1`, the IC50 in series [1] is 31.5 µM. Moreover, the inhibition result (in series [2]; in series [3]; in the series with Escherichia coli; in series [4]; in series [5]) was “inactive” each time. This compound returned an MIC in series [6] greater than 51.1 µM. In addition, the inhibition at 72 h, 50 µM in series [7] is 6.7%.

The compound `COc1c(N2C[C@@H]3CCCN[C@@H]3C2)c(F)cc2c(=O)c(C(=O)O)cn(C3CC3)c12` [MOXIFLOXACIN] returned an MIC in series [6] of 1.26 µM (≈ 0.506 µg/mL). Besides, the inhibition at 72 h, 50 µM in series [7] is 1.26%.

As for `O=C(Nc1ccc(Cl)cc1)Nc1ccc(Nc2c3ccccc3nc3ccc(Cl)cc23)cc1`, the IC50 in series [1] is 11.8 µM. Besides, the inhibition result (in series [2]; in series [3]; with Escherichia coli; in series [4]; in series [5]) was “inactive” each time. For the same compound, the MIC in series [6] worked out at 13.2 µM (≈ 6.25 µg/mL). Also, the inhibition at 72 h, 50 µM in series [7] came out at 17.1%.

As for `CO[C@H]1/C=C/O[C@@]2(C)Oc3c(C)c(O)c4c(O)c(c(/C=N/N5CCN(C)CC5)c(O)c4c3C2=O)NC(=O)/C(C)=C\C=C\[C@H](C)[C@H](O)[C@@H](C)[C@@H](O)[C@@H](C)[C@H](OC(C)=O)[C@@H]1C` [RIFAMPIN], the IC50 in series [1] is greater than 50 µM. Further, in series [6], the lowest concentration to inhibit growth (MIC) was 0.23 µM (≈ 0.189 µg/mL).

Regarding `Cc1ccc2nc3ccccc3c(Nc3ccc(NC(=O)Nc4ccc(Cl)cc4)cc3)c2c1`, the IC50 in series [1] amounted to 11.4 µM. Further, the inhibition result (in series [2]; in series [3]; in the series on Escherichia coli; in series [4]; in series [5]) was “inactive” each time. Further, in series [6], 27.6 µM (≈ 12.5 µg/mL) was the least that counted as inhibitory (MIC). Moreover, in series [7], the inhibition at 72 h, 50 µM came to 25.9%.

With `S=C(Nc1ccc(Cl)cc1)Nc1ccc(Nc2c3ccccc3nc3ccccc23)cc1`, in series [1], the IC50 stood at 8.4 µM. Also, the inhibition result (in series [2]; in series [3]; in the series with Escherichia coli; in series [4]; in series [5]) was “inactive” throughout. In series [6], this compound came in with an MIC of 13.7 µM (≈ 6.25 µg/mL). For the same compound, the inhibition at 72 h, 50 µM in series [7] was found to be 12.5%.

In the case of `Cc1ccc2nc3ccccc3c(Nc3ccc(NS(=O)(=O)c4ccc([N+](=O)[O-])cc4)cc3)c2c1`, the IC50 in series [1] was 8.34 µM. The inhibition entry (in series [2]; in series [3]; with Escherichia coli; in series [4]; in series [5]) was “inactive” throughout. In series [6], this compound returned an MIC of 12.9 µM (≈ 6.25 µg/mL). For the same compound, the inhibition at 72 h, 50 µM in series [7] is 27%.

`NNC(=O)c1ccncc1` [ISONIAZID]: the IC50 in series [1] is greater than 50 µM. This compound also gave an MIC in series [6] of 0.66 µM (≈ 0.0905 µg/mL).

`CO[C@@H]1[C@@H](OC(N)=O)[C@@H](O)[C@H](Oc2ccc3c(O)c(NC(=O)c4ccc(O)c(CC=C(C)C)c4)c(=O)oc3c2C)OC1(C)C` [NOVOBIOCIN] registered an MIC in series [6] greater than 50 µM.
